Assay outcomes deposited in PubChem by Broad Institute.
RAD52 anneal inh: inhibitors of human RAD52 DNA annealing; inhibition, % at 18.7 µM; AID 651710; recombinant RAD52 DNA annealing, FRET fluorescence; 0.46% of 360,000 active;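 active = every replicate showing at least 50% inhibition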
Target sequence (P43351 whole entry, looked up): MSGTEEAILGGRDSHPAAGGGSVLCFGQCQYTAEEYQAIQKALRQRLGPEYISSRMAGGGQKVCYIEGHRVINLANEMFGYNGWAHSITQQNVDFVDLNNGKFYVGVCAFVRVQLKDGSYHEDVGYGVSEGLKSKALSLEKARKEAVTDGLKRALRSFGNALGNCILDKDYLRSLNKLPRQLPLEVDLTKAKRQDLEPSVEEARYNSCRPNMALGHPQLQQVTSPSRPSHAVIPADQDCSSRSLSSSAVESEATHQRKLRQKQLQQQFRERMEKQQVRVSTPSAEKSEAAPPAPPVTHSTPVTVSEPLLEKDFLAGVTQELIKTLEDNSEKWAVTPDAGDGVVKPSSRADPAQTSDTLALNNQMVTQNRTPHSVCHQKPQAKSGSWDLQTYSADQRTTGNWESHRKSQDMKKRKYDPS
ERAP1 inh: inhibitors of human ERAP1 aminopeptidase; 0.15% of 340,000 active; recombinant ERAP1, Leu-AMC fluorescence, 60 min; inhibition, % at 10.7 µM; AID 652197; Q9NZ08;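 active = mean replicate inhibition of at least 30%, or all replicates individually reaching that 30% level; inactive = mean below 30% and not every replicate reaching it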;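 also: 0% = neutral control wells and 100% = L-leucinethiol positive control wells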
S100A4 MyoIIA: inhibitors of human S100A4 binding to myosin IIA peptide. 0.14% of 360,000 active. AID 652163. S100A4/TAMRA-MyoIIA peptide fluorescence polarization. P26447. inhibition, % at 10.7 µM;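 active = mean inhibition of at least 70% across replicates, with every replicate also reaching that level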
Target sequence (P26447 whole entry, looked up): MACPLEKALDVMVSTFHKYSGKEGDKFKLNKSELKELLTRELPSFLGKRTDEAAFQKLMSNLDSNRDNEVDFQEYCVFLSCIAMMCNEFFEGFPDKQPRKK
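Material: human S100A4 monomer with TAMRA-labelled myosin IIA peptide; buffer or medium: HEPES pH 7.2 with CaCl2, KCl, NaCl, DTT, Triton; compound dosing: one concentration per compound; schedule: 5 min incubation before reading; benchmarks: neutral control DMSO, positive control TFP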
INS-1E GSIS act: primary screen for activators of insulin secretion dependent on glucose, INS-1E cells, GLuc reporter luminescence | 0.61% of 370,000 active | AID 743287 | INS-1E GLuc reporter insulin secretion, 2-3 h | activation, % at 16.6 µM;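 active = lowest replicate activation of at least 40%, so every replicate reaches that level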;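 also: 0% = median of neutral control wells and 100% = median of IBMX positive control wells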
MLL AF4-AF9 inh: inhibitors of human MLL-AF4/AF9 interaction; 0.47% of 350,000 active; AlphaScreen, biotin-AF4 peptide binding to FLAG-AF9; P42568; inhibition, % at 10 µM; AID 651704;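 active = every replicate reaching a set inhibition limit, whatever the replicate mean, cut at about 25% in these data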;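 also: 0% = plate neutral control median and 100% = total signal loss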
Numbers without * were called inactive; i = inactive; / = no result shown; ! = a repeat was not active. The list is not random: actives were taken first. Their share in the collection is about 1.5%.

SMILES	RAD52 anneal inh	ERAP1 inh	S100A4 MyoIIA	INS-1E GSIS act	MLL AF4-AF9 inh
COc1ccc(-c2ccc(/C=C3/C(=N)N4C=CSC4=NC3=O)o2)c([N+](=O)[O-])c1	/	/	/	158*	/
COc1ccccc1CN1C[C@@H](C)[C@H](OC)CN(C)C(=O)c2cc(NC(=O)Nc3ccccc3OC)ccc2OC[C@H]1C	52*	-1	-3	-16	5
CN1c2ccc(C3=CCCCC3)cc2[C@@H]2[C@@H](CCN2C(=O)C2CCCC2)[C@H]1CO	-1	-1	-3	-10	2
COc1ccc(C(=O)NCc2nnc(SCC(=O)NO)n2Cc2ccccc2)cc1	-2	/	0	-6	26*
CCOC(=O)N1CCN(C(=O)C2CCN(C(=O)c3ccccc3C)CC2)CC1	-42	28	8	106*	-1
COc1ccc2c3c(n(C)c2c1)[C@H](CO)N(C(=O)C1CCC1)CC31CN(C)C1	8	0	-6	18	4
Cc1csc(Nc2ccccc2)[n+]1C	0	3	-1	-6	4
CN(C)CCCn1c(=O)n(C2CCCCC2)c(=O)c2c3c(sc21)CCCCC3	19	0	2	-36	28*
CC(C)CCN1C(=O)CSCC1(C)C(=O)NC(C)C (stereo not given)	-3	-2	-2	43*	/
CCCCCCN1C[C@H](n2cc(C3CC3)nn2)[C@@H](O)C[C@@H]1c1ccc(C)cc1	-7	2	8	274*	2
COc1ccc2c3c([nH]c2c1)[C@H](CO)N(C(=O)CN(C)C)CC31CN(Cc2ccccc2)C1	55*	-4	-5	14	5
COCCNC(=O)CCCn1c(=O)c2ccccc2n(Cc2ccccc2C#N)c1=O	-13	-1	-6	54*	1
CCOC(=O)N1CCN(C2=C(NS(=O)(=O)c3ccc(C)cc3)C(=O)c3ccccc3C2=O)CC1	-25	2	-6	11	1
CCC(=O)N[C@@H]1C=C[C@@H](CC(=O)NCCN2CCCCC2)O[C@@H]1CO	-13	4	5	-2	-1
COc1ccc(-c2ccc(C3[C@H]4CNC[C@@H]3N4S(=O)(=O)c3cccc(C)c3)cc2)cc1 (stereo not given in full)	43	0	-14	2	-2
O=C(/C=C/C(Cl)(Cl)Cl)Nc1ccc(Cl)cc1	-4	0	-5	170*	5
C=CCOc1ccc2c(c1)CCC1C2CCC2(C)C(O)C(O)CC12 (stereo not given)	-12	0	0	47*	-3
COCC(=O)N(C)C[C@H]1Oc2ncc(C#C[C@H](C)O)cc2C(=O)N([C@@H](C)CO)C[C@@H]1C	-9	-4	0	4	-1
CN(C)CC#Cc1cccc(-c2nc(C(=O)N[C@@H]3CCN(Cc4ccccc4)C3)cc3c2[C@@H](CCO)N(S(=O)C(C)(C)C)C3)c1 (stereo not given in full)	34	-4	-82	/	9
CC1CC(OCC(O)C[N+]2(C)CCOCC2)CC(C)(C)C1 (stereo not given)	-19	109*	15	8	-6
COc1ccc(C2=Nn3c(nnc3-c3ccccc3Cl)SC2)cc1OCC1CC1	-9	/	-20	39	7
CN(C)C(=O)[C@@H]1[C@@H](CO)[C@@H]2Cn3c(ccc(C4=CCCCC4)c3=O)[C@H]1N2C	72*	0	9	31	1
O=C(NCCCn1ccnc1)c1ccc(NS(=O)(=O)c2cccc([N+](=O)[O-])c2)cc1	-10	0	6	-1	-17
O=C(CC(F)(F)F)N1C[C@@H]2[C@H](c3ccccc31)[C@@H](CO)N2CC1CCOCC1	-4	4	90*	10	3
COc1ccc2c3c(n(C)c2c1)[C@@H](CO)NCC31CCN(C(=O)CC2CC2)CC1	/	/	/	-7	/
SMILES	RAD52 anneal inh	ERAP1 inh	S100A4 MyoIIA	INS-1E GSIS act	MLL AF4-AF9 inh
COc1ccc(-c2ccc(SCC(=O)NC3CCCC3)nn2)cc1OC	-13	1	-6	80*	-1
C[C@@H]1CN([C@H](C)CO)S(=O)(=O)c2ccc(-c3ccc(C#N)cc3)cc2O[C@H]1CN(C)C	-1	-2	-10	48*	0
O=C1c2ccccc2-c2onc3ccc(N4CCCC4)c1c23	i	1	53	6	28*
COc1ccc2c3c([nH]c2c1)[C@@H](CO)N(Cc1nccs1)CC31CN(C(=O)C2CCOCC2)C1	/	/	/	38	-7
CC(C)C#Cc1ccc([C@H]2[C@@H](CO)N3C(=O)CN(C(=O)Cc4cccnc4)C[C@H]23)cc1	/	/	/	-2	/
O=C(NCC1CCCO1)C1CCC(N2C(=O)c3ccccc3C2=O)CC1 (stereo not given)	/	/	/	81*	/
CC(=O)N(C)C[C@@H]1Oc2ccc(N(C)C)cc2C(=O)N(C)C[C@H]1C	/	/	/	8	/
COc1ccc(S(=O)(=O)N(C)C[C@@H]2Oc3c(NS(=O)(=O)c4ccc(Cl)cc4)cccc3C(=O)N([C@@H](C)CO)C[C@H]2C)cc1	/	/	/	1	/
CN1CCN(C(=S)c2cn(Cc3ccc(Br)cc3)c3ccccc23)CC1	-4	3	0	-39	27*
CN(C)C(=O)c1ccc(-c2ccc([C@H]3[C@H]4CN(S(C)(=O)=O)CCCCN4[C@H]3CO)cc2)cc1	-3	2	2	21	34*
C[C@@H]1CN([C@H](C)CO)C(=O)Cc2cc(NC(=O)Nc3ccc4c(c3)OCO4)ccc2O[C@@H]1CN(C)Cc1ccc(C(F)(F)F)cc1	-5	2	-15	-21	1
CN1c2ccc(C3=CCCCC3)cc2[C@H]2[C@H](CCN2C(=O)C2CCCCC2)[C@H]1CO	19	3	-2	15	26*
O=C(Nc1ccccc1)[C@H]1[C@H](CO)[C@H]2Cn3c(cccc3=O)[C@H]2N1CC1CCOCC1	/	/	/	8	/
COC(=O)C1C(=O)NC(SC)=C(C#N)C1c1ccccc1 (stereo not given)	/	/	/	40*	/
COc1ccc(C[C@@H]2CCn3cc(nn3)COCCNC2=O)cc1	/	/	/	2	/
COc1ccc2c3c([nH]c2c1)[C@@H](CO)N(C(=O)Cc1ccccn1)CC31CN(Cc2ccccn2)C1	/	/	/	6	5
Cc1nc(NC(=O)c2cccc(-c3cc4ccccc4oc3=O)c2)ccc1Br	/	/	/	73*	/
NCC[C@H]1CC[C@H](NC(=O)c2ccccc2F)[C@H](CO)O1	/	/	/	-1	/
CC(C)NC(=O)N(C)C[C@@H]1Oc2cc(-c3ccccc3F)ccc2S(=O)(=O)N([C@@H](C)CO)C[C@@H]1C	9	-4	3	50	1
CCCC(=O)N1CCC2(CC1)CN(C(=O)CN1CCOCC1)[C@@H](CO)c1c2c2ccc(OC)cc2n1C	/	/	/	-9	/
